Data taken from ChEMBL document CHEMBL5329156, “Discovery and development of novel substituted monohydrazides as potent antifungal agents” (RSC Med Chem, 2023).
In brackets after ≈: the same amount, converted by molar mass. Activity calls are given as the source filed them. No cut-off for these calls is given here.

Assays:
Clavispora lusitaniae = test: Antifungal activity against Clavispora lusitaniae AR Bank # 398 assessed as fungal growth inhibition by double dilution method; format: functional
Outline: (§1)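 Broth microdilution after CLSI M27-A3/M38-A2 with minor changes. Single colony grown overnight in YPD at 35 °C, 200 rpm. Compound final range 0.06-31.3 µg/mL; incubated 48 h at 35 °C.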

Aspergillus fumigatus [1] = test: Antifungal activity against Aspergillus fumigatus NRRL 6113 assessed as fungal growth inhibition by double dilution method; format: functional
Candida albicans [2] = test: Antifungal activity against itraconazole/fluconazole resistant Candida albicans ATCC 90819 assessed as fungal growth inhibition by double dilution method; format: functional
Outline: (§2)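 Broth microdilution after CLSI M27-A3/M38-A2 with minor modifications. A single colony was grown overnight in YPD at 35 °C with shaking at 200 rpm. Cells were mixed 1:1 with compound (final 0.06-31.3 µg/mL, from DMSO stocks) and incubated 48 h at 35 °C.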

[Candida] auris [3] = Antifungal activity against Candida auris AR Bank # 382 assessed as fungal growth inhibition by double dilution method; format: functional; conditions: Candidozyma auris; outline: as §1
Candida duobushaemulonii [4] = test: Antifungal activity against Candida duobushaemulonii AR Bank # 394 assessed as fungal growth inhibition by double dilution method; format: functional; conditions: Candidozyma duobushaemuli; outline: as §1
Saccharomyces cerevisiae [5] = test: Antifungal activity against Saccharomyces cerevisiae AR Bank # 400 assessed as fungal growth inhibition by double dilution method; format: functional; outline: as §1
[Candida] auris [6] = Antifungal activity against Candida auris AR Bank # 390 assessed as fungal growth inhibition by double dilution method; format: functional; conditions: Candidozyma auris; outline: as §1
Pichia kudriavzevii [7] = test: Antifungal activity against Pichia kudriavzevii AR Bank # 397 assessed as fungal growth inhibition by double dilution method; format: functional; outline: as §1
[Candida] auris [8] = Antifungal activity against Candida auris AR Bank # 386 assessed as fungal growth inhibition by double dilution method; format: functional; conditions: Candidozyma auris; outline: as §1
Candida duobushaemulonii [9] = test: Antifungal activity against Candida duobushaemulonii AR Bank # 392 assessed as fungal growth inhibition by double dilution method; format: functional; conditions: Candidozyma duobushaemuli; outline: as §1
Aspergillus nidulans = test: Antifungal activity against Aspergillus nidulans ATCC 38163 assessed as fungal growth inhibition by double dilution method; format: functional
[Candida] auris [10] = Antifungal activity against Candida auris AR Bank # 384 assessed as fungal growth inhibition by double dilution method; format: functional; conditions: Candidozyma auris; outline: as §1
[Candida] auris [11] = Antifungal activity against Candida auris AR Bank # 388 assessed as fungal growth inhibition by double dilution method; format: functional; conditions: Candidozyma auris; outline: as §1
Candida albicans [12] = test: Antibiofilm activity against Candida albicans ATCC 10231 assessed as reduction in biofilm production at 1.96 to 3.9 microg/ml by biofilm formation assay; format: functional, organism-based; conditions: dose 1.96-3.9 µg/ml
Candida albicans [13] = test: Antifungal activity against Candida albicans ATCC 10231 assessed as fungal growth inhibition by double dilution method; format: functional; outline: as §1
[Candida] auris [14] = Antifungal activity against Candida auris AR Bank # 383 assessed as fungal growth inhibition by double dilution method; format: functional; conditions: Candidozyma auris; outline: as §1
Aspergillus fumigatus [15] = test: Antifungal activity against Aspergillus fumigatus NRRL 163 assessed as fungal growth inhibition by double dilution method; format: functional
Aspergillus flavus = test: Antifungal activity against Aspergillus flavus ATCC MYA-3631 assessed as fungal growth inhibition by double dilution method; format: functional
Candida albicans [16] = test: Antifungal activity against itraconazole/fluconazole resistant Candida albicans ATCC MYA-1237 assessed as fungal growth inhibition by double dilution method; format: functional; outline: as §2
[Candida] auris [17] = Antifungal activity against Candida auris AR Bank # 381 assessed as fungal growth inhibition by double dilution method; format: functional; conditions: Candidozyma auris; outline: as §1
Candida albicans [18] = test: Antifungal activity against Candida albicans ATCC 64124 assessed as fungal growth inhibition by double dilution method; format: functional; outline: as §2
Candida albicans [19] = test: Antifungal activity against itraconazole/fluconazole susceptible Candida albicans ATCC MYA-2310 assessed as fungal growth inhibition by double dilution method; format: functional; outline: as §2
Aspergillus fumigatus [20] = test: Antifungal activity against Aspergillus fumigatus NRRL 5109 assessed as fungal growth inhibition by double dilution method; format: functional
Aspergillus terreus = test: Antifungal activity against Aspergillus terreus ATCC MYA-3633 assessed as fungal growth inhibition by double dilution method; format: functional
Saccharomyces cerevisiae [21] = test: Antifungal activity against Saccharomyces cerevisiae AR Bank # 399 assessed as fungal growth inhibition by double dilution method; format: functional; outline: as §1
Candida albicans [22] = test: Antifungal activity against itraconazole/fluconazole resistant Candida albicans ATCC MYA-1003 assessed as fungal growth inhibition by double dilution method; format: functional; outline: as §2
Nakaseomyces glabratus [23] = test: Antifungal activity against Candida glabrata ATCC 2001 assessed as fungal growth inhibition by double dilution method; format: functional; outline: as §1
Pichia kudriavzevii [24] = test: Antifungal activity against Pichia kudriavzevii ATCC 6258 assessed as fungal growth inhibition by double dilution method; format: functional; outline: as §1
[Candida] auris [25] = Antifungal activity against Candida auris AR Bank # 389 assessed as fungal growth inhibition by double dilution method; format: functional; conditions: Candidozyma auris; outline: as §1
Nakaseomyces glabratus [26] = test: Antifungal activity against Candida glabrata ATCC 22019 assessed as fungal growth inhibition by double dilution method; format: functional; outline: as §1
[Candida] auris [27] = Antifungal activity against Candida auris AR Bank # 0390 assessed as fungal growth inhibition by double dilution method; format: functional; conditions: Candidozyma auris; outline: as §1
Candida duobushaemulonii [28] = test: Antifungal activity against Candida duobushaemulonii AR Bank # 391 assessed as fungal growth inhibition by double dilution method; format: functional; conditions: Candidozyma duobushaemuli; outline: as §1
[Candida] auris [29] = Antifungal activity against Candida auris AR Bank # 0384 assessed as fungal growth inhibition by double dilution method; format: functional; conditions: Candidozyma auris; outline: as §1
[Candida] haemuloni [30] = Antifungal activity against Candida haemulonii AR Bank # 393 assessed as fungal growth inhibition by double dilution method; format: functional; conditions: Candidozyma haemuli; outline: as §1
Candida albicans [31] = test: Antifungal activity against itraconazole/fluconazole susceptible Candida albicans ATCC MYA-2876 assessed as fungal growth inhibition by double dilution method; format: functional; outline: as §2
[Candida] auris [32] = Antifungal activity against Candida auris AR Bank # 387 assessed as fungal growth inhibition by double dilution method; format: functional; conditions: Candidozyma auris; outline: as §1
Cryptococcus neoformans = test: Antifungal activity against Cryptococcus neoformans ATCC MYA-895 assessed as fungal growth inhibition by double dilution method; format: functional; outline: as §1
Kodamaea ohmeri = test: Antifungal activity against Kodamaea ohmeri AR Bank # 396 assessed as fungal growth inhibition by double dilution method; format: functional; outline: as §1
[Candida] haemuloni [33] = Antifungal activity against Candida haemulonii AR Bank # 395 assessed as fungal growth inhibition by double dilution method; format: functional; conditions: Candidozyma haemuli; outline: as §1
[Candida] auris [34] = Antifungal activity against Candida auris AR Bank # 385 assessed as fungal growth inhibition by double dilution method; format: functional; conditions: Candidozyma auris; outline: as §1

For COc1ccc(NNC(=O)c2ccccn2)cc1, the MIC (Clavispora lusitaniae) was 0.98 µg/mL (≈ 4.03 µM), the MIC (Aspergillus fumigatus [1]) was 31.3 µg/mL (≈ 129 µM) and the MIC (Candida albicans [2]) was 0.49 µg/mL (≈ 2.01 µM). The MIC ([Candida] auris [3]) was 1.95 µg/mL (≈ 8.02 µM), the MIC (Candida duobushaemulonii [4]) was 0.98 µg/mL (≈ 4.03 µM) and the MIC (Saccharomyces cerevisiae [5]) was 0.98 µg/mL (≈ 4.03 µM). The MIC ([Candida] auris [6]) was 0.12 µg/mL (≈ 0.493 µM), the MIC (Pichia kudriavzevii [7]) was 0.49 µg/mL (≈ 2.01 µM) and the MIC ([Candida] auris [8]) was 0.24 µg/mL (≈ 0.987 µM). For the same compound, the MIC (Candida duobushaemulonii [9]) was 0.98 µg/mL (≈ 4.03 µM), the MIC (Aspergillus nidulans) was 0.49 µg/mL (≈ 2.01 µM) and the MIC ([Candida] auris [10]) was 3.9 µg/mL (≈ 16 µM). For the same compound, the MIC ([Candida] auris [11]) was 0.49 µg/mL (≈ 2.01 µM), the Activity (Candida albicans [12]) was “Active” and the MIC (Candida albicans [13]) was 0.12 µg/mL (≈ 0.493 µM). It also gave an MIC ([Candida] auris [14]) of 1.95 µg/mL (≈ 8.02 µM), an MIC (Aspergillus fumigatus [15]) greater than 31.3 µg/mL and an MIC (Aspergillus flavus) greater than 31.3 µg/mL. It also gave an MIC (Candida albicans [16]) of 0.98 µg/mL (≈ 4.03 µM), an MIC ([Candida] auris [17]) of 1.95 µg/mL (≈ 8.02 µM) and an MIC (Candida albicans [18]) of 0.98 µg/mL (≈ 4.03 µM). For the same compound, the MIC (Candida albicans [19]) was 0.98 µg/mL (≈ 4.03 µM), the MIC (Aspergillus fumigatus [20]) was greater than 31.3 µg/mL and the MIC (Aspergillus terreus) was 31.3 µg/mL (≈ 129 µM). For the same compound, the MIC (Saccharomyces cerevisiae [21]) was 1.95 µg/mL (≈ 8.02 µM), the MIC (Candida albicans [22]) was 0.98 µg/mL (≈ 4.03 µM) and the MIC (Nakaseomyces glabratus [23]) was 0.98 µg/mL (≈ 4.03 µM). It also gave an MIC (Pichia kudriavzevii [24]) of 0.49 µg/mL (≈ 2.01 µM), an MIC ([Candida] auris [25]) of 0.24 µg/mL (≈ 0.987 µM) and an MIC (Nakaseomyces glabratus [26]) of 3.9 µg/mL (≈ 16 µM). The MIC ([Candida] auris [27]) was 0.12 µg/mL (≈ 0.493 µM), the MIC (Candida duobushaemulonii [28]) was 0.98 µg/mL (≈ 4.03 µM) and the MIC ([Candida] auris [29]) was 3.9 µg/mL (≈ 16 µM). For the same compound, the MIC ([Candida] haemuloni [30]) was 0.49 µg/mL (≈ 2.01 µM), the MIC (Candida albicans [31]) was 1.95 µg/mL (≈ 8.02 µM) and the MIC ([Candida] auris [32]) was 0.49 µg/mL (≈ 2.01 µM). The MIC (Cryptococcus neoformans) was 0.49 µg/mL (≈ 2.01 µM), the MIC (Kodamaea ohmeri) was 0.49 µg/mL (≈ 2.01 µM) and the MIC ([Candida] haemuloni [33]) was 0.49 µg/mL (≈ 2.01 µM). The MIC ([Candida] auris [34]) was 0.98 µg/mL (≈ 4.03 µM).
